Tests used:
[1] = target: T1, S100A2 (Homo sapiens, UniProt P29034); assay: ITC titration of TRTK12 peptides with S100A2; conditions: heat capacity change upon binding, slope of ΔHcal vs temperature
[2] = target: T1, S100A2; assay: Acrylamide dynamic quenching of peptide Trp in S100A2 complex; assay type: binding; conditions: Stern-Volmer constant
Procedure, shortened: (§1)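 Trp quenching was run on 4–8 μM peptide with or without saturating S100 protein, in binding buffer (20 mM Tris, 0.2 mM EDTA, 1 mM TCEP, pH 7.5) containing 5 mM CaCl2 or 5 mM EDTA. Acrylamide was titrated to about 0.6 M final. Intensities were dilution-corrected, fitted to a modified Stern-Volmer equation with a static term, and averages reported.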

[3] = target: T2, S100P (Homo sapiens, UniProt P25815); assay: ITC titration of TRTK12 peptides with S100P; assay type: binding; conditions: for ΔCp, exp: heat capacity change upon binding, slope of ΔHcal vs temperature, ITC
T2 sequence (P25815 1-95): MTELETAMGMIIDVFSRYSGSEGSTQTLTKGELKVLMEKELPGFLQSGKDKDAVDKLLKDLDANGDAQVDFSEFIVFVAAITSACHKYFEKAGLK

[4] = target: T3, S100B (Homo sapiens, UniProt P04271); assay: Acrylamide dynamic quenching of peptide Trp in S100B complex; assay type: binding; conditions: Stern-Volmer constant
T3 sequence (P04271 2-92 limits assumed): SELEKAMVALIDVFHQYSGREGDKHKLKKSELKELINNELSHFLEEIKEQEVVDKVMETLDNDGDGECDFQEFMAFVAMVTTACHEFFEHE
Procedure, shortened: as §1

[5] = target: T2, S100P; assay: Steady-state emission fluorescence titration with S100P; assay type: binding; conditions: Trp emission
[6] = target: T3, S100B; assay: ITC titration of TRTK12 peptides with S100B; assay type: binding
[7] = ITC fit, Equation 1, 5 mM CaCl2

T1 sequence (P29034 whole entry): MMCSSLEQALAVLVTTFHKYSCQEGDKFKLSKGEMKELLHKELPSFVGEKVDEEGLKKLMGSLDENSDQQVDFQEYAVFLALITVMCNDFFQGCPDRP

Structure (SMILES)	ΔCp, exp [1] [kJ·mol^−1·K^−1]	S100A2+Peptide KSV ([2]; 5 mM CaCl2) [M⁻¹]	ΔCp, exp [3] [kJ·mol^−1·K^−1]	S100B+Peptide KSV ([4]; saturating S100B, 5 mM CaCl2) [M⁻¹]	changes in the emission fluorescence intensity of the tryptophan upon peptide binding or dissociation [5]	S100A2+Peptide KSV ([2]; in the presence of 150mM NaCl)	S100B+Peptide KSV ([4]; in the presence of 150mM NaCl)	Kd [6] [nM]	stoichiometry n (peptides per S100B dimer) [6, 7]	stoichiometry n (peptides per S100P dimer) [3, 7]
CC[C@H](C)[C@H](NC(=O)[C@H](CCCCN)NC(=O)[C@H](CC(N)=O)NC(=O)[C@H](Cc1c[nH]c2ccccc12)NC(=O)[C@H](CC(=O)O)NC(=O)[C@@H](NC(=O)[C@H](CCCCN)NC(=O)[C@@H](NC(=O)[C@H](CCCNC(=N)N)NC(=O)[C@H](C)NC(C)=O)[C@@H](C)O)[C@@H](C)CC)C(=O)N[C@@H](CC(C)C)C(=O)N[C@@H](CO)C(N)=O [TRTKM1]	−0.8 ± 0.1	4.3 ± 0.2	−0.9 ± 0.1	2.4 ± 0.1	–	–	–	–	–	–
CC[C@H](C)[C@H](NC(=O)[C@H](CCCCN)NC(=O)[C@H](CC(N)=O)NC(=O)[C@H](Cc1c[nH]c2ccccc12)NC(=O)[C@H](CC(=O)O)NC(=O)[C@H](C)NC(=O)[C@H](CCCCN)NC(=O)[C@@H](NC(=O)[C@H](CCCNC(=N)N)NC(=O)[C@@H](NC(C)=O)[C@@H](C)O)[C@@H](C)O)C(=O)N[C@@H](CC(C)C)C(=O)N[C@@H](CO)C(N)=O [TRTKM5]	−0.9 ± 0.1	8.9 ± 0.2	−1.2 ± 0.1	2.8 ± 0.1	no observable changes	–	–	–	–	–
CC[C@H](C)[C@H](NC(=O)[C@H](CCCCN)NC(=O)[C@@H](NC(=O)[C@H](CCCNC(=N)N)NC(=O)[C@@H](NC(C)=O)[C@@H](C)O)[C@@H](C)O)C(=O)N[C@@H](C)C(=O)N[C@@H](Cc1c[nH]c2ccccc12)C(=O)N[C@@H](CC(N)=O)C(=O)N[C@@H](CCCCN)C(=O)N[C@H](C(=O)N[C@@H](CC(C)C)C(=O)N[C@@H](CO)C(N)=O)[C@@H](C)CC [TRTKM6]	−0.7 ± 0.1	–	−0.9 ± 0.1	–	no observable changes	4.7 ± 0.1 ^a M^−1	3.7 ± 0.1 ^a M^−1	–	–	–

Other lines, results leading:

ΔCp, exp [1] [kJ·mol^−1·K^−1]	S100A2+Peptide KSV ([2]; 5 mM CaCl2) [M⁻¹]	ΔCp, exp [3] [kJ·mol^−1·K^−1]	S100B+Peptide KSV ([4]; saturating S100B, 5 mM CaCl2) [M⁻¹]	changes in the emission fluorescence intensity of the tryptophan upon peptide binding or dissociation [5]	S100A2+Peptide KSV ([2]; in the presence of 150mM NaCl)	S100B+Peptide KSV ([4]; in the presence of 150mM NaCl)	Kd [6] [nM]	stoichiometry n (peptides per S100B dimer) [6, 7]	stoichiometry n (peptides per S100P dimer) [3, 7]	Structure (SMILES)
−0.4 ± 0.1	6.1 ± 1.1	−1.0 ± 0.1	7.2 ± 0.2	no observable changes	–	–	1700 ± 100	–	–	CC[C@H](C)[C@H](NC(=O)[C@H](C)NC(=O)[C@H](CC(N)=O)NC(=O)[C@H](Cc1c[nH]c2ccccc12)NC(=O)[C@H](CC(=O)O)NC(=O)[C@@H](NC(=O)[C@H](CCCCN)NC(=O)[C@@H](NC(=O)[C@H](CCCNC(=N)N)NC(=O)[C@@H](NC(C)=O)[C@@H](C)O)[C@@H](C)O)[C@@H](C)CC)C(=O)N[C@@H](CC(C)C)C(=O)N[C@@H](CO)C(N)=O [TRTKM9]
–	–	−1.3 ± 0.1	7.5 ± 0.1	–	–	–	–	–	–	CC[C@H](C)[C@H](NC(=O)[C@H](CCCCN)NC(=O)[C@@H](NC(=O)[C@H](CCCNC(=N)N)NC(=O)[C@@H](NC(C)=O)[C@@H](C)O)[C@@H](C)O)C(=O)N[C@@H](CC(=O)O)C(=O)N[C@@H](Cc1c[nH]c2ccccc12)C(=O)N[C@@H](CC(N)=O)C(=O)N[C@@H](CCCCN)C(=O)N[C@@H](C)C(=O)N[C@@H](CC(C)C)C(=O)N[C@@H](CO)C(N)=O [TRTKM10]
−1.6 ± 0.1	8.7 ± 0.2	−1.8 ± 0.1	7.2 ± 0.1	–	–	–	–	1	1	CC[C@H](C)[C@H](NC(=O)[C@H](CCCCN)NC(=O)[C@H](CC(N)=O)NC(=O)[C@H](Cc1c[nH]c2ccccc12)NC(=O)[C@H](CC(=O)O)NC(=O)[C@@H](NC(=O)[C@H](CCCCN)NC(=O)[C@@H](NC(=O)[C@H](CCCNC(=N)N)NC(=O)[C@@H](NC(C)=O)[C@@H](C)O)[C@@H](C)O)[C@@H](C)CC)C(=O)N[C@@H](C)C(=O)N[C@@H](CO)C(N)=O [TRTKM11]

Source: publication PMC3839042 (Biochemistry, 2013)
